Assay results from article PMC4301071 (ACS Chemical Biology, 2014).
*1 amine or outer side, *2 acyl side, *3 side chain or, on linkers, in order; H or OH if unused. Where a SMILES comes first, the peptide text is derived from it. [ ]: non-standard residue; d: D form. The star is where a group is joined. X1 = CN(CCCC[C@H](N[*:1])C(=O)[*:2])CCCCN(O)C(=O)/C=C/C(=O)O; Biotin = O=C1N[C@H]2[C@H](CS[C@H]2CCCCC(=O)*)N1; Bpa = N[C@@H](Cc1ccc(C(=O)c2ccccc2)cc1)C(=O)O; PEG4 = NCCOCCOCCOCCOCCC(=O)O

Tests used:
JHDM1A [1] = target: T1, JHDM1A (Homo sapiens, UniProt Q9Y2K7); assay: Fluorescence polarization; format: binding
T1 sequence (Q9Y2K7 1-1162): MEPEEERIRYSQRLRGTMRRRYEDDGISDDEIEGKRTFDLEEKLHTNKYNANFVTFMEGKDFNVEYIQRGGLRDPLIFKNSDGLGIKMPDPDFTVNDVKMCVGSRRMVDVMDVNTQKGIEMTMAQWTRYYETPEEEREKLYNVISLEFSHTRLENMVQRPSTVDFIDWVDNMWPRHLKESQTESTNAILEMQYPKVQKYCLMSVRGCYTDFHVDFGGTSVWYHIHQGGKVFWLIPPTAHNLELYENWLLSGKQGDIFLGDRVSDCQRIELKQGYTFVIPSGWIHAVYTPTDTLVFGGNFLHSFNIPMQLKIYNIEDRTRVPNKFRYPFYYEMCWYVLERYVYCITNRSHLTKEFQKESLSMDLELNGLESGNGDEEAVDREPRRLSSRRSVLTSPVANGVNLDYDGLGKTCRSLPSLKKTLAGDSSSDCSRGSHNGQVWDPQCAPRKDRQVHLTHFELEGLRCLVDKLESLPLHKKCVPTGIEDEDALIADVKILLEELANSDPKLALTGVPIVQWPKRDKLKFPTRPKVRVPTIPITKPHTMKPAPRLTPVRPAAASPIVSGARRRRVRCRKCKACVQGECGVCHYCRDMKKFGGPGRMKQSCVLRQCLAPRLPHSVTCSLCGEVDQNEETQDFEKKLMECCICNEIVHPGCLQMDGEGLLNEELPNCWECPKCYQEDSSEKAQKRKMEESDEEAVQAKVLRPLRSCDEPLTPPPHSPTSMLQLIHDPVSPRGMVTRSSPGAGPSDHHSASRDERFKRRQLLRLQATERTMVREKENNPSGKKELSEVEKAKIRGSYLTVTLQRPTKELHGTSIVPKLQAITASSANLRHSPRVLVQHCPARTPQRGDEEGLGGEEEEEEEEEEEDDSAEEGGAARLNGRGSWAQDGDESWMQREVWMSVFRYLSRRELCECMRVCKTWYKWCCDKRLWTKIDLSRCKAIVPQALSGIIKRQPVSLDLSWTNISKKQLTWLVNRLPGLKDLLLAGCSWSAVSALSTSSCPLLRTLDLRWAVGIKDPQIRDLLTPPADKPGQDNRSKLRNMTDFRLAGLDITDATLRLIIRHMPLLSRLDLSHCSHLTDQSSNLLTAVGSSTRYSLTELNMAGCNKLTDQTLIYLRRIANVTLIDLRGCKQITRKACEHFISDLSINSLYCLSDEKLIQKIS

JHDM1A [2] = target: T1, JHDM1A; assay: Affinity pulldown of purified JHDM1A in the presence of HeLa histone proteins; format: binding; details: in the absence of UV irradiation
Outline: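 Acid-extracted HeLa histones were prepared by Triton lysis, then 0.2 N HCl overnight at 4 °C, then lyophilisation. Biotinylated peptide probe (20 μM) was loaded onto streptavidin magnetic beads for 30 min at 4 °C. Recombinant JHDM1A (5 μM) and equal amounts of histones were then added in 25 mM Tris, 100 mM NaCl, 5 μM NiCl2, pH 7.5, for 4 h at 4 °C. The 350 nm, 20 min UV step was omitted. Beads were washed in HEPES/1 M NaCl/1% Triton, then water.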

JMJD1C/KDM3C = JMJD1C/KDM3C (Homo sapiens, UniProt Q15652); assay: Affinity pulldown from HeLa nuclear lysate, spectral count of JMJD1C/KDM3C; format: binding; details: HeLa nuclear extract
Outline: (§1)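 HeLa cells were grown in DMEM with 10% FCS and 1% penicillin/streptomycin at 37 °C, 5% CO2. Nuclei were prepared by hypotonic swelling and douncing, extracted in 0.4 M NaCl/20% glycerol buffer, and dialysed into 20 mM HEPES, 100 mM KCl, 2 mM MgCl2, pH 7.9. Streptavidin bead pulldowns used 2 mL lysate, and a no-probe control was included. Bead-bound material was washed, reduced with 4 mM DTT, alkylated with 14 mM iodoacetamide, trypsin-digested on the beads overnight at 37 °C, and run on nanoLC-LTQ/Orbitrap. Searches used human UniProt at 1% FDR, with spectral-count quantification.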

JMJD2A/KDM4A [3] = target: T2, JMJD2A/KDM4A (Homo sapiens, UniProt O75164); assay: Affinity pulldown from HeLa nuclear lysate, spectral count of JMJD2A/KDM4A; format: binding; details: HeLa nuclear extract, 20 μM probe 6
T2 sequence (O75164 2-1064): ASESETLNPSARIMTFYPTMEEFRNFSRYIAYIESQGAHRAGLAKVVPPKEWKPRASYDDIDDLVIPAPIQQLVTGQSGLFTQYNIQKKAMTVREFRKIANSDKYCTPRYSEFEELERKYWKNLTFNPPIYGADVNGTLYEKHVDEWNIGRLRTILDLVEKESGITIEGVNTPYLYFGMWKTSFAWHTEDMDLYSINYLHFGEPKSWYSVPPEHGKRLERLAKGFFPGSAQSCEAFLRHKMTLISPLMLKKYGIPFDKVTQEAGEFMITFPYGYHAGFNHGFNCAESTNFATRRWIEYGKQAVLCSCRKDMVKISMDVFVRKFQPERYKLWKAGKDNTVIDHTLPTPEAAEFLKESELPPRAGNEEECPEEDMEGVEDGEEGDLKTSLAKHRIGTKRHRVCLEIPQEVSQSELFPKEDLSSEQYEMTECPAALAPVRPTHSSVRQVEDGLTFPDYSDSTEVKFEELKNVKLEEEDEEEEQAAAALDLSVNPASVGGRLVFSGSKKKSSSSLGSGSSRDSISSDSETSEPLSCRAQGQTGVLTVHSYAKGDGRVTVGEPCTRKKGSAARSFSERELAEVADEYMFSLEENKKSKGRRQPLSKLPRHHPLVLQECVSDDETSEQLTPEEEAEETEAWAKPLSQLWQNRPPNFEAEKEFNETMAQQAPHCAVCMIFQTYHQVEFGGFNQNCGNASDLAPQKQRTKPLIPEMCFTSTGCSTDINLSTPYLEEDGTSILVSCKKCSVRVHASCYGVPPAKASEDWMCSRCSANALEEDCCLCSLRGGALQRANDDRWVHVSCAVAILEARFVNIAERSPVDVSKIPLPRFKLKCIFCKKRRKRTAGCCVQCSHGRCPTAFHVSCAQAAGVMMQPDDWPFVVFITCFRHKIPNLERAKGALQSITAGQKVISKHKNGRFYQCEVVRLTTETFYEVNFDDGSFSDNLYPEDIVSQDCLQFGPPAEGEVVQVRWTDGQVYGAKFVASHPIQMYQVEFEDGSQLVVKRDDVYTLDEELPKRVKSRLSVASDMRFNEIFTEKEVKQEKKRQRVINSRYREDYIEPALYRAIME

JMJD2A/KDM4A [4] = assay: as above; format: binding, human; details: HeLa nuclear extract, 20 μM probe 6, recombinant KDM4A spiked in at 25 nM
PHF8/KDM7A = PHF8/KDM7A (Homo sapiens, UniProt Q9UPP1); assay: Affinity pulldown from HeLa nuclear lysate, spectral count of PHF8/KDM7A; format: binding; details: HeLa nuclear extract
PHF8/KDM7A, sequence (Q9UPP1 whole entry): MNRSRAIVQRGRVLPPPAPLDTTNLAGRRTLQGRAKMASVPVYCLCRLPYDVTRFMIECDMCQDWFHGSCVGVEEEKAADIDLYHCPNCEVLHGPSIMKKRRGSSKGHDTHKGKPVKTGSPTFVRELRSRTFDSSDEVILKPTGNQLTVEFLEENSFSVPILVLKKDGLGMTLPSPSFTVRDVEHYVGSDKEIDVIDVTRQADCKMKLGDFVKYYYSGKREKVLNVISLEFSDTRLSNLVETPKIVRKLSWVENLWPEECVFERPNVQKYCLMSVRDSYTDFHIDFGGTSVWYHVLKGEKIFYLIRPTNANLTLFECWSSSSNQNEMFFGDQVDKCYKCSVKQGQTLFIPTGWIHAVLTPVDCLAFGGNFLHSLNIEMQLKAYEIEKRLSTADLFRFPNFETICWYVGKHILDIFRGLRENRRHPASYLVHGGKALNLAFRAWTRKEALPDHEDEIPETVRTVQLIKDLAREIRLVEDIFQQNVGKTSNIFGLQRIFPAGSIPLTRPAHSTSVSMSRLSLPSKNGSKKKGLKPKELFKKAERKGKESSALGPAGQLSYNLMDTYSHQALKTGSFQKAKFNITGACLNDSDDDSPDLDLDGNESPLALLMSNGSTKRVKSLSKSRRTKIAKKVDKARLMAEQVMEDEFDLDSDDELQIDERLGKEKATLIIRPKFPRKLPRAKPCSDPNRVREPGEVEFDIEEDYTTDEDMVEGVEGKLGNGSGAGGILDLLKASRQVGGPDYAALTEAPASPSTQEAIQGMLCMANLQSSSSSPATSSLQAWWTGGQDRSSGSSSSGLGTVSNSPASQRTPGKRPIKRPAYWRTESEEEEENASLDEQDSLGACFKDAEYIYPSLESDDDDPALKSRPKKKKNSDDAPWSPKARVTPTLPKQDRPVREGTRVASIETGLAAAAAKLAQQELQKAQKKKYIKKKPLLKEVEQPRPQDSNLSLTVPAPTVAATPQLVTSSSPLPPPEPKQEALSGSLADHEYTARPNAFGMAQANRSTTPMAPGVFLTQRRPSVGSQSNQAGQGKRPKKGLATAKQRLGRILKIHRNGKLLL
Outline: as §1

CHD8 = CHD8 (Homo sapiens, UniProt Q9HCK8); assay: Affinity pulldown from HeLa nuclear lysate, spectral count of CHD8; format: binding; details: HeLa nuclear extract
CHD8, sequence (Q9HCK8 whole entry): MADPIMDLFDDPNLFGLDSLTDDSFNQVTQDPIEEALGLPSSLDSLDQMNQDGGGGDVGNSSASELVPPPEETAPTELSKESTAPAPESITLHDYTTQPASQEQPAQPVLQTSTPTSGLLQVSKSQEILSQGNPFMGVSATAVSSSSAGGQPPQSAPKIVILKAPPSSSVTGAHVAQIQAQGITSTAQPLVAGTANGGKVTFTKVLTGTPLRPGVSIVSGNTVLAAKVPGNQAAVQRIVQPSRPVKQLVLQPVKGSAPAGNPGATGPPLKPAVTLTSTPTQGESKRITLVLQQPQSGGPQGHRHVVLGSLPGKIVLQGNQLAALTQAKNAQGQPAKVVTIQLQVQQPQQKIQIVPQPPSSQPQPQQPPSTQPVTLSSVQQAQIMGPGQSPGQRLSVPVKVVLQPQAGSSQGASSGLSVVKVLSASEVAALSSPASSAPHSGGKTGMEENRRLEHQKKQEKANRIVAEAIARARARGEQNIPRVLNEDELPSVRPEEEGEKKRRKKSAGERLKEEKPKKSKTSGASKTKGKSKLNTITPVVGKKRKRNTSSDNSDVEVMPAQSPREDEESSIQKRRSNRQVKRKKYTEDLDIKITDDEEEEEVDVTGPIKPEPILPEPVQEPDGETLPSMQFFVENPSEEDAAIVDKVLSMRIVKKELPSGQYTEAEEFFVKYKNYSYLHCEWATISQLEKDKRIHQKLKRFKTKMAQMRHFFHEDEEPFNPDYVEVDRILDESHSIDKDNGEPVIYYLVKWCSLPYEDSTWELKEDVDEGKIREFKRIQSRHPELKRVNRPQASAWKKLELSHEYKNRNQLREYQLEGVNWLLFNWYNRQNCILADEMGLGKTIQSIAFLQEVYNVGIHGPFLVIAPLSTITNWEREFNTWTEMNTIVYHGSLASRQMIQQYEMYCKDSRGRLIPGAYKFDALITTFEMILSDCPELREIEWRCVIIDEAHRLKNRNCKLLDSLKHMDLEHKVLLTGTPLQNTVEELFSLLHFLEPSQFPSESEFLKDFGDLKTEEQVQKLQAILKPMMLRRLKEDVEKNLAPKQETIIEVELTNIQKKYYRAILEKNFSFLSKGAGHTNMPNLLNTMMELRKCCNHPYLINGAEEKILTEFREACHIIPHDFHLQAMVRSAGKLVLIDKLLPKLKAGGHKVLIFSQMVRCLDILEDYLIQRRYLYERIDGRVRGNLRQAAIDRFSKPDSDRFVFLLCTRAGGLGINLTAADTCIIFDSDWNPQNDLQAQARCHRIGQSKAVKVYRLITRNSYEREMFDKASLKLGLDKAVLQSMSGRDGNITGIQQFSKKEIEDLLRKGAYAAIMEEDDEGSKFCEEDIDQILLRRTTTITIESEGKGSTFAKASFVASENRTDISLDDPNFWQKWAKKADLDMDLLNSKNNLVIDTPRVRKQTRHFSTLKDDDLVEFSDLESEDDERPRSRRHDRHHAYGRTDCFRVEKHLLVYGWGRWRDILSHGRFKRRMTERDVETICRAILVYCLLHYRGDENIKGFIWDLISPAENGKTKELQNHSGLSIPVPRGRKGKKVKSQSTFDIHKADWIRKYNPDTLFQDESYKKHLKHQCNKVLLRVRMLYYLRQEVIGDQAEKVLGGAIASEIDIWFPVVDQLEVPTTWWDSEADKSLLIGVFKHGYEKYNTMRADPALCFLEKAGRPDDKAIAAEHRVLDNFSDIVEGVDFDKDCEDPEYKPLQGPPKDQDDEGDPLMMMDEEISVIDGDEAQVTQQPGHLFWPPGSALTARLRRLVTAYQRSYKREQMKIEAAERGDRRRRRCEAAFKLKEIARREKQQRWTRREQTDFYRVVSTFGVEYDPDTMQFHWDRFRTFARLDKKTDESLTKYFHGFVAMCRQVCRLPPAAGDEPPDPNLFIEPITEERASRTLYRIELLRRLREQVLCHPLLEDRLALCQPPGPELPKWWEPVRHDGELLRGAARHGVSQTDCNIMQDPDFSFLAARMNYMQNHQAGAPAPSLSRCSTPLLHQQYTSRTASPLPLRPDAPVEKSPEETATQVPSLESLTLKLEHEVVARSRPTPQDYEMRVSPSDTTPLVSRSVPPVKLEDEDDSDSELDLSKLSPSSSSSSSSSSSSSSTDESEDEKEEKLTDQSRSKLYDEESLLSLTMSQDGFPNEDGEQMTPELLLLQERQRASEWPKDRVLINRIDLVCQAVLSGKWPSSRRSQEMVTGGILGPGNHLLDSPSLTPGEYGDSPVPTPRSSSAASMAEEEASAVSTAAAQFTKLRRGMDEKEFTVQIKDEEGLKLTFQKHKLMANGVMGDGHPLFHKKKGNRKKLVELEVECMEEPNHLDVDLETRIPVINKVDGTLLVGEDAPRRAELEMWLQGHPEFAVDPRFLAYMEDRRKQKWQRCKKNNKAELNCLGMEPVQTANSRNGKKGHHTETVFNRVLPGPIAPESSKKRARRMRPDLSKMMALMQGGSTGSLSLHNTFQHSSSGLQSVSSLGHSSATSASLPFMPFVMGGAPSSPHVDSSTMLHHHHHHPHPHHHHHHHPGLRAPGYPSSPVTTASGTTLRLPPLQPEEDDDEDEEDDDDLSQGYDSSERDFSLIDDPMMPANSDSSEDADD
Outline: as §1

CHD7 = CHD7 (Homo sapiens, UniProt Q9P2D1); assay: Affinity pulldown from HeLa nuclear lysate, spectral count of CHD7; format: binding; details: HeLa nuclear extract
Outline: as §1

HDAC1/2 = assay: Affinity pulldown from HeLa nuclear lysate, spectral count of HDAC1/2; format: binding, human; details: HeLa nuclear extract
Outline: as §1

[5] = 20 μM probe 6, recombinant KDM4A spiked in at 25 nM

In the case of `CC(C)[C@H](NC(=O)CNC(=O)CNC(=O)[C@@H](NC(=O)[C@H](Cc1ccc(C(=O)c2ccccc2)cc1)NC(=O)CCOCCOCCOCCOCCNC(=O)CCCC[C@@H]1SC[C@@H]2NC(=O)N[C@@H]21)[C@@H](C)O)C(=O)N[C@@H](CCCCN(C)CCCCN(O)C(=O)/C=C/C(=O)O)C(=O)N[C@@H](CCCCN)C(=O)N1CCC[C@H]1C(=O)N[C@@H](Cc1c[nH]cn1)C(=O)N[C@@H](CCCNC(=N)N)C(N)=O` [probe 6] ({Biotin-PEG4}-[Bpa]TGGV[X1]KPHR-NH2), the “fold increased affinity compared to nonfunctionalized native H3K36me2 histone 20mer peptide” value (JHDM1A [1]) was ~2 fold, the “pulldown of JHDM1A” value (JHDM1A [2]) was “complete absence of JHDM1A” and the “spectral count, endogenous” value (JMJD1C/KDM3C; 20 μM probe 6) was 6. For the same compound, the “spectral count, spiked-in” value (JMJD1C/KDM3C; [5]) was 3, the “spectral count, endogenous” value (JMJD2A/KDM4A [3]) was 0 and the “spectral count, spiked-in” value (JMJD2A/KDM4A [4]) was 5. For the same compound, the “spectral count, endogenous” value (PHF8/KDM7A; 20 μM probe 6) was 1, the “spectral count, spiked-in” value (PHF8/KDM7A; [5]) was 1 and the “spectral count, endogenous” value (CHD8; 20 μM probe 6) was 2. For the same compound, the “spectral count, spiked-in” value (CHD8; [5]) was 3, the “spectral count, endogenous” value (CHD7; 20 μM probe 6) was 5 and the “spectral count, spiked-in” value (CHD7; [5]) was 1. The “spectral count, endogenous” value (HDAC1/2; 20 μM probe 6) was 8 and the “spectral count, spiked-in” value (HDAC1/2; [5]) was 3.
